Data as given in ChEMBL document CHEMBL1131069 (J Med Chem, 1998).
Active and inactive are the calls of the source. The rule behind the calls is not given here.

Key:
Rattus norvegicus [1] = experiment: Anticonvulsant ED50 activity by MES test in rats dosed orally; format: functional; settings: po
How it was run: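 Male Sprague-Dawley rats (100-150 g) dosed orally. ED50 is the dose protecting 50% of animals against maximal electroshock-induced seizures. […]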

[2] = Apparent IC50 value by [3H]batrachotoxinin-A-20-alpha-benzoate-binding test performed in rat brain synaptosomes; format: subcellular
How it was run: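 Rat brain synaptosomes, about 400 µg protein per assay, incubated 2 h at 37 °C, pH 7.4, in choline chloride/HEPES/glucose/KCl medium with 10 nM [³H]batrachotoxinin-A-20α-benzoate and scorpion venom. Stopped with cold-free choline chloride/HEPES/CaCl₂/MgSO₄ washes, filtered on GF/B, bound radioactivity counted. Protein by Bradford. Apparent IC50 from quadruplicate measurements, mean ± SD.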

Mus musculus [3] = experiment: Anticonvulsant activity determined at 30 minutes after the administration of compound using MES test.(++= signify activity at 100 mg/kg); format: functional, organism-based; set-up: dose 100 mg/kg
How it was run: (§1)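 Male CF-1 albino mice (18-25 g) dosed intraperitoneally at 30, 100 or 300 mg/kg. Protection against maximal electroshock-induced seizures was scored 30 min or 4 h after dosing.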

Rattus norvegicus [4] = experiment: Anticonvulsant activity was determined in rats at a dose of 30 mg/kg after 4 hour by MES test. (++ denotes activity in 25-50% of administered animals).; format: functional, organism-based; set-up: dose 30 mg/kg
Rattus norvegicus [5] = experiment: Anticonvulsant activity was determined in rats at a dose of 30 mg/kg after 2 hour by MES test. (+ denotes activity in 0-25% of administered animals).; format: functional, organism-based; set-up: dose 30 mg/kg
Mus musculus [6] = experiment: Anticonvulsant activity determined at 4 hours after the administration of compound using MES test.(++= signify activity at 100 mg/kg); format: functional, organism-based; set-up: dose 100 mg/kg; how it was run: as §1
[7] = Neurotoxicity determined at 30 minutes after the administration of compound by rotarod test.(+ = signify activity at 300 mg/kg); format: toxicity, organism-based; set-up: dose 300 mg/kg; settings: mouse, in vivo, 0.5 h
How it was run: (§2)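 Male CF-1 mice dosed ip at 30, 100 or 300 mg/kg and tested 30 min or 4 h later on a 1-in. knurled rod turning at 6 rpm. A deficit was failure to stay on the rod for 1 min in each of three trials. Coding: ++ 100, + 300 mg/kg; - means none at 300 mg/kg.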

[8] = Neurotoxicity determined at 4 hours after the administration of compound by rotarod test (- denotes activity at 300 mg/kg); format: toxicity, organism-based; set-up: dose 300 mg/kg; settings: mouse, in vivo; how it was run: as §2
Rattus norvegicus [9] = experiment: Anticonvulsant activity was determined in rats at a dose of 30 mg/kg after 1 hour by MES test. (++ denotes activity in 25-50% of administered animals).; format: functional, organism-based; set-up: dose 30 mg/kg
[10] = Neurotoxicity determined at 30 minutes after the administration of compound by rotarod test.(- denotes activity at 300 mg/kg); format: toxicity, organism-based; set-up: dose 300 mg/kg; settings: mouse, in vivo, 0.5 h; how it was run: as §2
[11] = Neurotoxicity determined at 4 hours after the administration of compound by rotarod test(- denotes activity at 300 mg/kg); format: toxicity, organism-based; set-up: dose 300 mg/kg; settings: mouse, in vivo; how it was run: as §2
Rattus norvegicus [12] = experiment: Anticonvulsant activity was determined in rats at a dose of 30 mg/kg after 30 minutes by MES test. (++++ denotes activity in 75-100% of administered animals); format: functional, organism-based; set-up: dose 30 mg/kg
[13] = Neurotoxicity determined at 30 minutes after the administration of compound by rotarod test.(++= signify activity at 100 mg/kg); format: toxicity, organism-based; set-up: dose 100 mg/kg; settings: mouse, in vivo, 0.5 h; how it was run: as §2
Rattus norvegicus [14] = experiment: Anticonvulsant activity was determined in rats at a dose of 30 mg/kg after 1 hour by MES test. (++++ denotes activity in 75-100% of administered animals); format: functional, organism-based; set-up: dose 30 mg/kg
Rattus norvegicus [15] = experiment: Anticonvulsant activity was determined in rats at a dose of 30 mg/kg after 2 hour by MES test. (++++ denotes activity in 75-100% of administered animals); format: functional, organism-based; set-up: dose 30 mg/kg
Rattus norvegicus [16] = experiment: (§3) Toxicity was determined in rats at a dose of 30 mg/kg after 4 hour. (- denotes no activity in administered animals).; format: functional, organism-based; set-up: dose 30 mg/kg
How it was run: (§4)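 Male Sprague-Dawley rats given a single oral dose of 30 mg/kg and assessed for toxicity 4 h after dosing, with at least four animals per time point. Score is the fraction of animals affected (+ 0-25%); - means no toxicity.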

Mus musculus [17] = experiment: Anticonvulsant activity determined at 4 hours after the administration of compound using sc Ptz test. (- denotes activity at 300 mg/kg); format: functional, organism-based; set-up: dose 300 mg/kg
How it was run: (§5)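 Male CF-1 mice (18-25 g) dosed ip at 30, 100 or 300 mg/kg. Pentylenetetrazol in 0.9% NaCl was injected sc at 0.01 mL/g. Tests were run 30 min or 4 h after dosing.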

[18] = Neurotoxicity determined at 4 hours after the administration of compound by rotarod test (++= signify activity at 100 mg/kg); format: toxicity, organism-based; set-up: dose 100 mg/kg; settings: mouse, in vivo; how it was run: as §2
Rattus norvegicus [19] = experiment: Anticonvulsant activity was determined in rats at a dose of 30 mg/kg after 15 minutes by MES test. (++++ denotes activity in 75-100% of administered animals); format: functional, organism-based; set-up: dose 30 mg/kg
Mus musculus [20] = experiment: Anticonvulsant activity determined at 30 minutes after the administration of compound using sc Ptz test. (+++ = activity at 30 mg/kg); format: functional, organism-based; set-up: dose 30 mg/kg; how it was run: as §5
Mus musculus [21] = experiment: Anticonvulsant activity determined at 30 minutes after the administration of compound using MES test. (+++ = activity at 30 mg/kg); format: functional, organism-based; set-up: dose 30 mg/kg; how it was run: as §1
Mus musculus [22] = experiment: Anticonvulsant activity determined at 4 hours after the administration of compound using MES test. (++= signify activity at 100 mg/kg); format: functional, organism-based; set-up: dose 100 mg/kg; how it was run: as §1
[23] = as §3; format: organism-based; set-up: dose 30 mg/kg; settings: rat, in vivo; how it was run: as §4
[24] = Neurotoxicity determined at 30 minutes after the administration of compound by rotarod test. (+ = signify activity at 300 mg/kg); format: toxicity, organism-based; set-up: dose 300 mg/kg; settings: mouse, in vivo, 0.5 h; how it was run: as §2
Rattus norvegicus [25] = experiment: Anticonvulsant activity was determined in rats at a dose of 30 mg/kg after 4 hour by MES test. (++++ denotes activity in 75-100% of administered animals); format: functional, organism-based; set-up: dose 30 mg/kg

SMILES | ED50 (Rattus norvegicus [1]) [µmol/kg] | IC50 [2] [nM] | Activity (Mus musculus [3]) | Activity (Rattus norvegicus [4]) | Activity (Rattus norvegicus [5]) | Activity (Mus musculus [6]) | Activity [8] | Activity [10] | Activity [11] | Activity (Rattus norvegicus [19]) | Activity [23] | further results
O=C1NC(=O)C(c2ccccc2)(c2ccccc2)N1 [PHENYTOIN] | 121 | 860 |  |  |  |  |  |  |  |  |  | 
Cc1cccc(C)c1N1C(=O)c2ccc(Cl)cc2C1=O | 354 | 47800 | activity in 0-25% of administered animals | activity in 0-25% of administered animals | activity in 0-25% of administered animals | activity in 0-25% of administered animals | activity in 0-25% of administered animals |  |  |  |  | Activity [7]: activity in 0-25% of administered animals
Cc1cccc(C)c1N1C(=O)c2ccccc2C1=O | 231 | 161000 | activity in 0-25% of administered animals |  | activity in 0-25% of administered animals |  |  | activity in 0-25% of administered animals | activity in 0-25% of administered animals |  |  | Activity (Rattus norvegicus [9]): activity in 0-25% of administered animals
Cc1cccc(C)c1N1C(=O)c2ccc(N)cc2C1=O | 25.3 | 110 |  | Weak activity |  | Active |  |  |  | Active |  | Activity (Rattus norvegicus [12]): Active; Activity [13]: Active; Activity (Rattus norvegicus [14]): Active; Activity (Rattus norvegicus [15]): Active; Activity (Rattus norvegicus [16]): Not toxic; Activity (Mus musculus [17]): inactive; Activity [18]: Active; Activity (Mus musculus [20]): Active; Activity (Mus musculus [21]): Active
Cc1cccc(C)c1NC(=O)c1ccc([N+](=O)[O-])cc1 | 52.3 | 250 |  |  |  |  | Activity at 300 mg/kg |  |  | ++ | Activity at 300 mg/kg | Activity (Mus musculus [22]): Activity at 300 mg/kg; Activity [24]: Activity at 300 mg/kg
Cc1cccc(C)c1NC(=O)c1ccc(N)cc1 [AMELTOLIDE] | 135 |  |  |  |  | Activity at 300 mg/kg |  | Activity at 300 mg/kg | Activity at 300 mg/kg | ++ | Activity at 300 mg/kg | Activity (Rattus norvegicus [25]): ++
